Experimental data reported in ChEMBL document CHEMBL5705885, “CYT387, a selective JAK1/JAK2 inhibitor: in vitro assessment of kinase selectivity and preclinical studies using cell lines and primary cells from polycythemia vera patients” (Leukemia, 2009).

Experiments:
Aurora kinase B [1] = target: T1, Aurora kinase B (Homo sapiens, UniProt Q96GD4); assay: Inhibition of AURKB (unknown origin)
Aurora kinase C = Aurora kinase C (Homo sapiens, UniProt Q9UQB9); assay: Inhibition of AURKC (unknown origin)
[2] = target: Cyclin-dependent kinase 5/CDK5 activator 1 (Homo sapiens, UniProt Q00535); assay: Inhibition of CDK5/p35 (unknown origin); format: protein-complex assay
[3] = target: T2, Dual specificity protein kinase CLK1 (Homo sapiens, UniProt P49759); assay: Inhibition of CLK1 (unknown origin)
[4] = target: T3, Macrophage colony-stimulating factor 1 receptor (Homo sapiens, UniProt P07333); assay: Inhibition of CSF1R (unknown origin)
T3 sequence (P07333 whole entry): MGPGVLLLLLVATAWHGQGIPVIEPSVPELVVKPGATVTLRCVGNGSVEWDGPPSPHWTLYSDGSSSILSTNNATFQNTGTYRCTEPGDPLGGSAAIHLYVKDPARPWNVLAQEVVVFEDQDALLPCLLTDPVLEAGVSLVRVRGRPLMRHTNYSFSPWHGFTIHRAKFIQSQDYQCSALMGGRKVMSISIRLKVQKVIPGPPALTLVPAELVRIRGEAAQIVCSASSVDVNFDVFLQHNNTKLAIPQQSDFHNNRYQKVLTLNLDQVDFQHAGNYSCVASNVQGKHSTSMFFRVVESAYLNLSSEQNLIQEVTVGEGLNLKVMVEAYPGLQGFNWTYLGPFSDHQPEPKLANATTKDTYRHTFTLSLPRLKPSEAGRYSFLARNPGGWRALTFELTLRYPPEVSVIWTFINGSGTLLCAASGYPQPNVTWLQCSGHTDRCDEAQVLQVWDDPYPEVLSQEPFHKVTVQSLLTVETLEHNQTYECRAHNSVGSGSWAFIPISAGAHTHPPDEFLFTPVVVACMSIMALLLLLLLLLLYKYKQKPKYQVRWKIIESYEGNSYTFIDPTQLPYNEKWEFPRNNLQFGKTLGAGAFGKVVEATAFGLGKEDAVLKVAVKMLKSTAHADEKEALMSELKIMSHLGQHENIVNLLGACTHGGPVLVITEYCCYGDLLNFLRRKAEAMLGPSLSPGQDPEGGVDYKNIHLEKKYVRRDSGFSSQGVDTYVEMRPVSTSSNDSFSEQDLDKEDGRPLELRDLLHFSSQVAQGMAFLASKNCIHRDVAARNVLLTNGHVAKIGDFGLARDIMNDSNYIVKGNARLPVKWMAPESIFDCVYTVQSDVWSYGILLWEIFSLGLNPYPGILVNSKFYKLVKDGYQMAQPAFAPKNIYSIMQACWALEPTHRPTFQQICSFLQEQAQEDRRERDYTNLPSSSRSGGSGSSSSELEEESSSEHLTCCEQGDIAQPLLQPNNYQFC

[5] = target: G protein-coupled receptor kinase 4 (Homo sapiens, UniProt P32298); assay: Inhibition of GRK4 (unknown origin)
[6] = target: Mitogen-activated protein kinase kinase kinase 8 (Homo sapiens, UniProt P41279); assay: Inhibition of MAP3K8 (unknown origin)
[7] = target: Mitogen-activated protein kinase 1 (Homo sapiens, UniProt P28482); assay: Inhibition of MAPK1 (unknown origin)
[8] = target: BDNF/NT-3 growth factors receptor (Homo sapiens, UniProt Q16620); assay: Inhibition of NTRK2 (unknown origin)
[9] = target: T4, Protein kinase C gamma type (Homo sapiens, UniProt P05129); assay: Inhibition of PRKCG (unknown origin)
[10] = target: RAF proto-oncogene serine/threonine-protein kinase (Homo sapiens, UniProt P04049, Y340D); assay: Inhibition of RAF1 Y340D (unknown origin)
Sequence of RAF proto-oncogene serine/threonine-protein kinase (P04049 whole entry Y340D): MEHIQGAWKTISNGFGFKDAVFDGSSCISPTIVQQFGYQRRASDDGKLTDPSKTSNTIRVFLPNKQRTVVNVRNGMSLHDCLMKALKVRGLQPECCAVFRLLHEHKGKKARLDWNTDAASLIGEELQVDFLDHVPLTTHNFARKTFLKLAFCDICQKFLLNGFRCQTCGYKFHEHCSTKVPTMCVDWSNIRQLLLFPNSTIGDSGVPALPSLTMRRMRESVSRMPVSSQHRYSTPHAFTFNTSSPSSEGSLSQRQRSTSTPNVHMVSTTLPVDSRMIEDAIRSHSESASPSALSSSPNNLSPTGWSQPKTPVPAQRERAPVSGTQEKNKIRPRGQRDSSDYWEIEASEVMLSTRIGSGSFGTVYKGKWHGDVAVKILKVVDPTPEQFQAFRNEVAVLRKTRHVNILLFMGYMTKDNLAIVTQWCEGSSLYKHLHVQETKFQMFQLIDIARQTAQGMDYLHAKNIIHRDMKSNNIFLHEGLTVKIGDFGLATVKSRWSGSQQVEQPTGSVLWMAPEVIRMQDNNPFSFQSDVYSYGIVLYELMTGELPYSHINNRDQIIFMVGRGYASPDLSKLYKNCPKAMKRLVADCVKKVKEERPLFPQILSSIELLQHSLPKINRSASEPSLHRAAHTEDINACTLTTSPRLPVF

[11] = target: ALK tyrosine kinase receptor (Homo sapiens, UniProt Q9UM73); assay: Inhibition of ALK (unknown origin)
[12] = target: Calcium/calmodulin-dependent protein kinase type IV (Homo sapiens, UniProt Q16566); assay: Inhibition of CAMK4 (unknown origin)
[13] = target: Dual specificity protein kinase CLK2 (Homo sapiens, UniProt P49760); assay: Inhibition of CLK2 (unknown origin)
[14] = target: Tyrosine-protein kinase CSK (Homo sapiens, UniProt P41240); assay: Inhibition of CSK (unknown origin)
[15] = target: Casein kinase I isoform gamma-1 (Homo sapiens, UniProt Q9HCP0); assay: Inhibition of CSNK1G1 (unknown origin)
[16] = target: Casein kinase II subunit alpha (Homo sapiens, UniProt P68400); assay: Inhibition of CSNK2A1 (unknown origin)
Sequence of Casein kinase II subunit alpha (P68400 whole entry): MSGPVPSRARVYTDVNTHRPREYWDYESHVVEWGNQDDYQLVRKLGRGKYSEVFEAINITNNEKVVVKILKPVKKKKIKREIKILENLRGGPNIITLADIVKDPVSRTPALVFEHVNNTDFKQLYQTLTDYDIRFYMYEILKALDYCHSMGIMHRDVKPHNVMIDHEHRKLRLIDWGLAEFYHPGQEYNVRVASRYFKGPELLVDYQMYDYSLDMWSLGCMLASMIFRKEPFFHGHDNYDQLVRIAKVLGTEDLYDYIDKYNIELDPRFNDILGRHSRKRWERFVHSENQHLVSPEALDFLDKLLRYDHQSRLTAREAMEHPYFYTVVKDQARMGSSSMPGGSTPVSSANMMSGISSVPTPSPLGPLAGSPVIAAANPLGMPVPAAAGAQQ

[17] = target: Death-associated protein kinase 3 (Homo sapiens, UniProt O43293); assay: Inhibition of DAPK3 (unknown origin)
Ephrin type-B receptor 3 = Ephrin type-B receptor 3 (Homo sapiens, UniProt P54753); assay: Inhibition of EPHB3 (unknown origin)
[18] = target: Vascular endothelial growth factor receptor 1 (Homo sapiens, UniProt P17948); assay: Inhibition of FLT1 (unknown origin)
[19] = target: Tyrosine-protein kinase FRK (Homo sapiens, UniProt P42685); assay: Inhibition of FRK (unknown origin)
Rhodopsin kinase GRK7 = Rhodopsin kinase GRK7 (Homo sapiens, UniProt Q8WTQ7); assay: Inhibition of GRK7 (unknown origin)
[20] = target: MAP kinase-activated protein kinase 5 (Homo sapiens, UniProt Q8IW41); assay: Inhibition of MAPKAPK5 (unknown origin)
[21] = target: Serine/threonine-protein kinase Nek2 (Homo sapiens, UniProt P51955); assay: Inhibition of NEK2 (unknown origin)
[22] = target: Serine/threonine-protein kinase PAK 6 (Homo sapiens, UniProt Q9NQU5); assay: Inhibition of PAK6 (unknown origin)
[23] = target: Serine/threonine-protein kinase Sgk3 (Homo sapiens, UniProt Q96BR1); assay: Inhibition of SGKL (unknown origin)
SRSF protein kinase 2 = SRSF protein kinase 2 (Homo sapiens, UniProt P78362); assay: Inhibition of SRPK2 (unknown origin)
Sequence of SRSF protein kinase 2 (P78362 whole entry): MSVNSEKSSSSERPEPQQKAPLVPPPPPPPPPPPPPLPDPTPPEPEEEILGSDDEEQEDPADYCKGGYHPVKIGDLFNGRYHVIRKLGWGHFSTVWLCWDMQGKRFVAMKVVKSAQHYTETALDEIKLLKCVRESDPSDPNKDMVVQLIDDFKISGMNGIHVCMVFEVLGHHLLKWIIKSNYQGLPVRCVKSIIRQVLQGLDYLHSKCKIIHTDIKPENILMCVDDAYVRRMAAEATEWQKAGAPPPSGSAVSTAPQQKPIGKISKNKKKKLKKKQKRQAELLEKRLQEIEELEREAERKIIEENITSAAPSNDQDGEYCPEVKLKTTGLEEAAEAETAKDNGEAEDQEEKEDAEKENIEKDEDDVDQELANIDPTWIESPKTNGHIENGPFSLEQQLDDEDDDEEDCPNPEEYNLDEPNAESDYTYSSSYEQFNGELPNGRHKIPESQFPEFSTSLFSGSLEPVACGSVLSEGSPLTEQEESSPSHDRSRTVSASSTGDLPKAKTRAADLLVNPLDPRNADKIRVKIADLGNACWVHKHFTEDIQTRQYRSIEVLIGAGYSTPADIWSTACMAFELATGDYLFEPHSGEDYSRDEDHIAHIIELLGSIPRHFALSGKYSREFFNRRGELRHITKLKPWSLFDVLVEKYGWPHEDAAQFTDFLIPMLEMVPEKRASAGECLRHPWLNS

CMK = assay: Antiproliferative activity against human CMK cells harboring JAK3A572V mutant measured after 72 hrs by Alamar blue staining based analysis; format: functional, cell-based
In short: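 Cells were exposed for 72 h at 37 °C under 5% CO2 to compound made up as DMSO stock and diluted in culture medium. Proliferation was then read by Alamar Blue.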

BaF3 [24] = assay: Antiproliferative activity against mouse BaF3 cells harboring TEL-JAK3 measured after 72 hrs by Alamar blue staining based analysis; format: functional, cell-based; conditions: BaF3, 72 h
In short: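 Murine Ba/F3 cells carrying TEL/JAK2 or TEL/JAK3 fusions, grown in DMEM with 10% fetal calf serum. Compound stocks in DMSO were diluted in culture medium. Proliferation was read by Alamar Blue after 72 h incubation at 37 °C under 5% CO2.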

BaF3 [25] = assay: Antiproliferative activity against mouse BaF3 cells harboring MPLW515L measured after 72 hrs by Alamar blue staining based analysis; format: functional, cell-based; conditions: BaF3, 72 h
In short: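 Ba/F3 murine cells expressing JAK2V617F or MPLW515L. Compound stocks in DMSO were diluted into culture medium. After 72 h at 37 °C in 5% CO2, proliferation was quantified with the Alamar Blue assay.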

[26] = target: Tyrosine-protein kinase JAK2 (Homo sapiens) (UniProt O60674); conditions: dose 100.0 nM
[27] = target: Activin receptor type-1B (Homo sapiens) (UniProt P36896); conditions: dose 100.0 nM
Sequence of Activin receptor type-1B (Homo sapiens) (P36896 whole entry): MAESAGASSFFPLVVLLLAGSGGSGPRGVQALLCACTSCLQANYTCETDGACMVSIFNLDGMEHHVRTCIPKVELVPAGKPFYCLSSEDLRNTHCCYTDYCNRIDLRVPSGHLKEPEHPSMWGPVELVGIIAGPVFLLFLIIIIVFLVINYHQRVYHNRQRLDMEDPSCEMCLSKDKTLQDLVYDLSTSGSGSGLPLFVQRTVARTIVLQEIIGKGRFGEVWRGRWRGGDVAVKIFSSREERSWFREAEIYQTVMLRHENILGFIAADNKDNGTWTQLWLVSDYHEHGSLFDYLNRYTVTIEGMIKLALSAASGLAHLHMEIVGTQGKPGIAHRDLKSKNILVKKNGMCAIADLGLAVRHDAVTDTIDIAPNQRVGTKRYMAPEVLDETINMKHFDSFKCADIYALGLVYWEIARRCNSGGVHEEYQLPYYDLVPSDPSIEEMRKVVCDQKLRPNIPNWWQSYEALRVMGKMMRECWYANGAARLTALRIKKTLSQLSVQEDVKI

Aurora kinase B [28] = target: T1, Aurora kinase B; conditions: dose 100.0 nM
[29] = target: T2, Dual specificity protein kinase CLK1; conditions: dose 100.0 nM
[30] = target: T3, Macrophage colony-stimulating factor 1 receptor; conditions: dose 100.0 nM
[31] = target: Inhibitor of nuclear factor kappa-B kinase subunit beta (Homo sapiens) (UniProt O14920); conditions: dose 100.0 nM
[32] = target: Macrophage-stimulating protein receptor (Homo sapiens, UniProt Q04912); conditions: dose 100.0 nM
[33] = target: Myosin light chain kinase 2, skeletal/cardiac muscle (Homo sapiens, UniProt Q9H1R3); conditions: dose 100.0 nM
[34] = target: Serine/threonine-protein kinase Nek9 (Homo sapiens) (UniProt Q8TD19); conditions: dose 100.0 nM
[35] = target: T4, Protein kinase C gamma type; conditions: dose 100.0 nM
[36] = target: Serine/threonine-protein kinase D2 (Homo sapiens) (UniProt Q9BZL6); conditions: dose 100.0 nM
[37] = target: Proto-oncogene tyrosine-protein kinase ROS (Homo sapiens, UniProt P08922); conditions: dose 100.0 nM
[38] = target: Ribosomal protein S6 kinase beta-1 (Homo sapiens, UniProt P23443); conditions: dose 100.0 nM
[39] = target: Serine/threonine-protein kinase Sgk1 (Homo sapiens) (UniProt O00141); conditions: dose 100.0 nM

T1 sequence (Q96GD4 whole entry): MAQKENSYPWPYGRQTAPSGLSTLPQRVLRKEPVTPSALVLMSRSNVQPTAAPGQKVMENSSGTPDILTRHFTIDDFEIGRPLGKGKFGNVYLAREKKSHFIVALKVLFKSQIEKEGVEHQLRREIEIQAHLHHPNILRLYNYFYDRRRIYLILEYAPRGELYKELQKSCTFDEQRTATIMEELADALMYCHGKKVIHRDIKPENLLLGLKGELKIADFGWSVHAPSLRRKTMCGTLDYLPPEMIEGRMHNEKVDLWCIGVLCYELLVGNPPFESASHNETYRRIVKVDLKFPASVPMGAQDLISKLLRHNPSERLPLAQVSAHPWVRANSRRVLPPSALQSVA

Compound `N#CCNC(=O)c1ccc(-c2ccnc(Nc3ccc(N4CCOCC4)cc3)n2)cc1` [MOMELOTINIB] has an IC50 (Aurora kinase B [1]) of under 1000 nM, an IC50 (Aurora kinase C) of under 1000 nM and an IC50 [2] of under 1000 nM. The IC50 [3] was under 1000 nM, the IC50 [4] was under 1000 nM and the IC50 [5] was under 1000 nM. It also gave an IC50 [6] of under 1000 nM, an IC50 [7] of under 1000 nM and an IC50 [8] of under 1000 nM. The IC50 [9] was under 1000 nM, the IC50 [10] was under 1000 nM and the IC50 [11] was over 1000 nM. The IC50 [12] was over 1000 nM, the IC50 [13] was over 1000 nM and the IC50 [14] was over 1000 nM. It also gave an IC50 [15] of over 1000 nM, an IC50 [16] of over 1000 nM and an IC50 [17] of over 1000 nM. The IC50 (Ephrin type-B receptor 3) was over 1000 nM, the IC50 [18] was over 1000 nM and the IC50 [19] was over 1000 nM. The IC50 (Rhodopsin kinase GRK7) was over 1000 nM, the IC50 [20] was over 1000 nM and the IC50 [21] was over 1000 nM. For the same compound, the IC50 [22] was over 1000 nM, the IC50 [23] was over 1000 nM and the IC50 (SRSF protein kinase 2) was over 1000 nM. The IC50 (CMK) was 700 nM, the IC50 (BaF3 [24]) was 2350 nM and the IC50 (BaF3 [25]) was 200 nM. For the same compound, the inhibition [26] was over 50%, the inhibition [27] was under 50% and the inhibition (Aurora kinase B [28]) was under 50%. The inhibition [29] was under 50%, the inhibition [30] was under 50% and the inhibition [31] was under 50%. It also gave an inhibition [32] of under 50%, an inhibition [33] of under 50% and an inhibition [34] of under 50%. The inhibition [35] was under 50%, the inhibition [36] was under 50% and the inhibition [37] was under 50%. It also gave an inhibition [38] of under 50% and an inhibition [39] of under 50%.
